Experimental data reported in ChEMBL document CHEMBL1817650, “Fragment-based drug design and drug repositioning using multiple ligand simultaneous docking (MLSD): identifying celecoxib and template compounds as novel inhibitors of signal transducer and activator of transcription 3 (STAT3)” (J Med Chem, 2011).
The source made the active and inactive calls. The rule behind the calls is not given here.

Columns and labels:
[1] = target: Signal transducer and activator of transcription 3 (Homo sapiens) (UniProt P40763); test: Inhibition of STAT3 SH2 domain phosphorylation at Tyr705 in COX2-negative human HCT116 cells after 24 hrs by Western blot analysis; settings: HCT-116
HCT-116 [2] = test: Anticancer activity against human HCT116 cells after 72 hrs by MTT assay; type: functional, cell-based; settings: HCT-116, 72 h
In short: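 HCT-116 cells, 3,000 per well, given escalating concentrations (5–160 μM or 1–75 μM depending on compound) in triplicate with 10% FBS. Incubation was 72 h at 37°C, then MTT viability read-out at 595 nm absorbance. IC50 was derived by curve fitting.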

HCT-116 [3] = test: Inhibition of STAT3 protein expression in COX2-negative human HCT116 cells at 10 to 50 uM after 24 hrs by Western blot analysis
[4] = target: Signal transducer and activator of transcription 3 (Homo sapiens) (UniProt P40763); test: Inhibition of IL-6-induced STAT3 phosphorylation in human PANC1 cells at 25 to 50 µM pretreated 2 hrs prior to IL-6 challenge measured after 30 mins; type: cell-based; settings: PANC-1
In short: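 PANC-1 cells were serum-starved for 24 h, then pretreated with 25 or 50 μM compound for 2 h. They were then stimulated with IL-6 at 50 ng/ml for 30 min, and STAT3 phosphorylation was assessed.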

[5] = target: Signal transducer and activator of transcription 1 (Homo sapiens) (UniProt P42224); test: Inhibition of interferon gamma induced STAT1 phosphorylation in human PANC1 cells at […] pretreated 2 hrs prior to interferon-gamma challenge measured after 30; settings: PANC-1
Signal transducer and activator of transcription 1 (Homo sapiens), sequence (P42224 whole entry, looked up): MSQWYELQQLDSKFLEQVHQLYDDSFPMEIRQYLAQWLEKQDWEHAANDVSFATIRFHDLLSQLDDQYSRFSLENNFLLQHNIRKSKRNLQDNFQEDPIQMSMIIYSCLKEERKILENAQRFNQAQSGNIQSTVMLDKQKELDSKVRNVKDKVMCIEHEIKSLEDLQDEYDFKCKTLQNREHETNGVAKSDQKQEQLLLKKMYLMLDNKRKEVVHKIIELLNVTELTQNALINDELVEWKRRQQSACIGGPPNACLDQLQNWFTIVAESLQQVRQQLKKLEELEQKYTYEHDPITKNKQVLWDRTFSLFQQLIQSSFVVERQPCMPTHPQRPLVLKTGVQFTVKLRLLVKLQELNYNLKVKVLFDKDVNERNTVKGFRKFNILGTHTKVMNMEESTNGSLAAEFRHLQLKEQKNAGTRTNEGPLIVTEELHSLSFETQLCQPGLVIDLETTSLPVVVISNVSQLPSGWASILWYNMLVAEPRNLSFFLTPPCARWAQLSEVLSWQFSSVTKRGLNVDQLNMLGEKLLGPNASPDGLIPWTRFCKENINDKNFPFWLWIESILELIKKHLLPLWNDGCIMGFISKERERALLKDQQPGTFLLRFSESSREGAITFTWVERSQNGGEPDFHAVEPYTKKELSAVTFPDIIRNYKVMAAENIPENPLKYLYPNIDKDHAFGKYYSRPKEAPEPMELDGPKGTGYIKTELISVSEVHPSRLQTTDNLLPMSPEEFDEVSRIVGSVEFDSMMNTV

Signal transducer and activator of transcription 3 (Homo sapiens), sequence (P40763 whole entry, the tested form may be a part): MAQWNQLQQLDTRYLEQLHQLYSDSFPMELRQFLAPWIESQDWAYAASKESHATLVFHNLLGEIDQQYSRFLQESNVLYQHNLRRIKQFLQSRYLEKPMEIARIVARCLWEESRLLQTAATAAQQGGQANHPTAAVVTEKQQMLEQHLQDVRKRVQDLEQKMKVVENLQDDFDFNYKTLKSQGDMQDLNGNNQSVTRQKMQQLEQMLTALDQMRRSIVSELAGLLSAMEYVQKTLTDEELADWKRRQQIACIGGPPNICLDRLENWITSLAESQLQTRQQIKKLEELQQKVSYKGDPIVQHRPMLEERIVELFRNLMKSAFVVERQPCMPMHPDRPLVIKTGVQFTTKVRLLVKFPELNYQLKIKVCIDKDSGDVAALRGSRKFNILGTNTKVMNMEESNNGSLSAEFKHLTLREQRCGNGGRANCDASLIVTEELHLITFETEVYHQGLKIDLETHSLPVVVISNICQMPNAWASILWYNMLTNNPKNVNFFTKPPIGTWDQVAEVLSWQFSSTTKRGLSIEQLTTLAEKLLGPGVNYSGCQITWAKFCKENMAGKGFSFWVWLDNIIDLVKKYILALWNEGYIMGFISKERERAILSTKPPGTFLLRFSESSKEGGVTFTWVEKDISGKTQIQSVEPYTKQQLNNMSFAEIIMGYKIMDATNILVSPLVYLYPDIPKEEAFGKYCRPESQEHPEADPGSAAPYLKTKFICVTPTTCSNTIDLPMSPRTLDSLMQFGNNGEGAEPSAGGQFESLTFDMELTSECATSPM

Row | inhibition [1] | IC50 (HCT-116 [2]) | inhibition [4] | inhibition [5] | Compound | inhibition (HCT-116 [3])
1 | Dose-dependent effect | 10.1 µM |  |  | NS(=O)(=O)c1ccc(-n2nc(C(=O)NN3CCCCC3)cc2-c2ccc(-c3ccccc3)cc2)cc1 | inactive
2 | Dose-dependent effect | 43.3 µM | Active | inactive | Cc1ccc(-c2cc(C(F)(F)F)nn2-c2ccc(S(N)(=O)=O)cc2)cc1 [CELECOXIB] | inactive
3 | Dose-dependent effect | 9.7 µM |  |  | Cc1ccc(Cc2cc(-c3ccc(Br)cc3)n(-c3ccc(S(N)(=O)=O)cc3)n2)cc1 | inactive
